From ChEMBL document CHEMBL1641462, “Synthesis and in vivo evaluation of ¹⁸F-fluoroethyl GF120918 and XR9576 as positron emission tomography probes for assessing the function of drug efflux transporters” (Bioorg Med Chem, 2011)

Experiments:
[1] = system: Heart; assay: Biodistribution in FVB mouse heart assessed per gram of tissue at 1 to 4.8 MBq, iv after 5 mins; assay type: ADME, organism-based; conditions: in vivo
How it was run: (§1)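 Male FVB mice (8–10 weeks, 25–29 g) received tracer iv (1.0–4.8 MBq, 7.1–34 pmol). Killed by cervical dislocation at 5, 15, 30, 60 or 90 min. Blood taken by heart puncture; tissues dissected, weighed and gamma-counted. Activity decay-corrected to injection time and given as %ID/g; mean ± SD, n = 4 per time point.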

[2] = system: Lung; assay: Biodistribution in FVB mouse lung assessed per gram of tissue at 1 to 4.8 MBq, iv after 5 mins; assay type: ADME, organism-based; conditions: in vivo; how it was run: as §1
[3] = system: Spleen; assay: Biodistribution in FVB mouse spleen assessed per gram of tissue at 1 to 4.8 MBq, iv after 5 mins; assay type: ADME, organism-based; conditions: in vivo
How it was run: (§2)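 Male FVB mice (8–10 weeks, 25–29 g) given tracer 1.0–4.8 MBq/7.1–34 pmol iv; killed by cervical dislocation at set times (n = 4 per group). Blood by heart puncture; tissues dissected, weighed and gamma counted. Radioactivity decay-corrected to injection time, expressed as %ID/g, mean ± SD.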

[4] = system: Kidney; assay: Biodistribution in FVB mouse kidney assessed per gram of tissue at 1 to 4.8 MBq, iv after 5 mins; assay type: ADME, organism-based; conditions: in vivo; how it was run: as §1
[5] = Biodistribution in FVB mouse small intestine assessed per gram of tissue at 1 to 4.8 MBq, iv after 5 mins; assay type: ADME, organism-based; conditions: in vivo; how it was run: as §2
[6] = system: Blood; assay: Biodistribution in FVB mouse blood assessed per gram of tissue at 1 to 4.8 MBq, iv after 15 mins; assay type: ADME, organism-based; conditions: in vivo, 0.25 h; how it was run: as §1
[7] = system: Heart; assay: Biodistribution in FVB mouse heart assessed per gram of tissue at 1 to 4.8 MBq, iv after 15 mins; assay type: ADME, organism-based; conditions: in vivo, 0.25 h; how it was run: as §1
[8] = system: Lung; assay: Biodistribution in FVB mouse lung assessed per gram of tissue at 1 to 4.8 MBq, iv after 15 mins; assay type: ADME, organism-based; conditions: in vivo, 0.25 h; how it was run: as §1
[9] = system: Liver; assay: Biodistribution in FVB mouse liver assessed per gram of tissue at 1 to 4.8 MBq, iv after 15 mins; assay type: ADME, organism-based; conditions: in vivo, 0.25 h; how it was run: as §1
[10] = Biodistribution in FVB mouse small intestine assessed per gram of tissue at 1 to 4.8 MBq, iv after 15 mins; assay type: ADME, organism-based; conditions: in vivo, 0.25 h; how it was run: as §2
[11] = system: Muscle tissue; assay: Biodistribution in FVB mouse muscle assessed per gram of tissue at 1 to 4.8 MBq, iv after 15 mins; assay type: ADME, organism-based; conditions: in vivo, 0.25 h; how it was run: as §1
[12] = system: Bone; assay: Biodistribution in FVB mouse bone assessed per gram of tissue at 1 to 4.8 MBq, iv after 15 mins; assay type: ADME, organism-based, Bone element; conditions: in vivo, 0.25 h; how it was run: as §1
[13] = system: Lung; assay: Biodistribution in FVB mouse lung assessed per gram of tissue at 1 to 4.8 MBq, iv after 30 mins; assay type: ADME, organism-based; conditions: in vivo, 0.5 h; how it was run: as §1
[14] = system: Pancreas; assay: Biodistribution in FVB mouse pancreas assessed per gram of tissue at 1 to 4.8 MBq, iv after 30 mins; assay type: ADME, organism-based; conditions: in vivo, 0.5 h; how it was run: as §2
[15] = system: Spleen; assay: Biodistribution in FVB mouse spleen assessed per gram of tissue at 1 to 4.8 MBq, iv after 30 mins; assay type: ADME, organism-based; conditions: in vivo, 0.5 h; how it was run: as §2
[16] = system: Kidney; assay: Biodistribution in FVB mouse kidney assessed per gram of tissue at 1 to 4.8 MBq, iv after 30 mins; assay type: ADME, organism-based; conditions: in vivo, 0.5 h; how it was run: as §1
[17] = system: Muscle tissue; assay: Biodistribution in FVB mouse muscle assessed per gram of tissue at 1 to 4.8 MBq, iv after 30 mins; assay type: ADME, organism-based; conditions: in vivo, 0.5 h; how it was run: as §1
[18] = system: Liver; assay: Biodistribution in FVB mouse liver assessed per gram of tissue at 1 to 4.8 MBq, iv after 60 mins; assay type: ADME, organism-based; conditions: in vivo, 1 h; how it was run: as §1
[19] = system: Spleen; assay: Biodistribution in FVB mouse spleen assessed per gram of tissue at 1 to 4.8 MBq, iv after 60 mins; assay type: ADME, organism-based; conditions: in vivo, 1 h; how it was run: as §2
[20] = system: Muscle tissue; assay: Biodistribution in FVB mouse muscle assessed per gram of tissue at 1 to 4.8 MBq, iv after 60 mins; assay type: ADME, organism-based; conditions: in vivo, 1 h; how it was run: as §1
[21] = system: Bone; assay: Biodistribution in FVB mouse bone assessed per gram of tissue at 1 to 4.8 MBq, iv after 60 mins; assay type: ADME, organism-based, Bone element; conditions: in vivo, 1 h; how it was run: as §1
[22] = system: Blood; assay: Biodistribution in FVB mouse blood assessed per gram of tissue at 1 to 4.8 MBq, iv after 90 mins; assay type: ADME, organism-based; conditions: in vivo, 1.5 h; how it was run: as §1
[23] = system: Heart; assay: Biodistribution in FVB mouse heart assessed per gram of tissue at 1 to 4.8 MBq, iv after 90 mins; assay type: ADME, organism-based; conditions: in vivo, 1.5 h; how it was run: as §1
[24] = system: Liver; assay: Biodistribution in FVB mouse liver assessed per gram of tissue at 1 to 4.8 MBq, iv after 90 mins; assay type: ADME, organism-based; conditions: in vivo, 1.5 h; how it was run: as §1
[25] = system: Spleen; assay: Biodistribution in FVB mouse spleen assessed per gram of tissue at 1 to 4.8 MBq, iv after 90 mins; assay type: ADME, organism-based; conditions: in vivo, 1.5 h; how it was run: as §2
[26] = system: Muscle tissue; assay: Biodistribution in FVB mouse muscle assessed per gram of tissue at 1 to 4.8 MBq, iv after 90 mins; assay type: ADME, organism-based; conditions: in vivo, 1.5 h; how it was run: as §1
[27] = system: Bone; assay: Biodistribution in FVB mouse bone assessed per gram of tissue at 1 to 4.8 MBq, iv after 90 mins; assay type: ADME, organism-based, Bone element; conditions: in vivo, 1.5 h; how it was run: as §1
[28] = system: Brain; assay: Biodistribution in FVB mouse brain assessed per gram of tissue at 1 to 4.8 MBq, iv after 90 mins; assay type: ADME, organism-based; conditions: in vivo, 1.5 h; how it was run: as §1
[29] = system: Brain; assay: Metabolic stability in FVB mouse brain assessed as recovery of radioactivity at 1 to 4.8 MBq, iv by HPLC analysis; assay type: ADME, organism-based; conditions: in vivo
How it was run: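 Brain homogenate or plasma from tracer plus GF120918 (5 mg/kg) co-injected FVB mice deproteinized with equal volume ice-cold acetonitrile; radioactivity in supernatant, precipitate and HPLC waste gamma counted to give recovery, mean ± SD (n = 7).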

[30] = system: Brain; assay: Biodistribution in P-gp knockout mouse brain at 3.3 to 4.9 MBq, iv after up to 60 mins; assay type: ADME, organism-based; conditions: in vivo, 1 h
[31] = system: Brain; assay: Ratio of AUC (0 to 60 mins) in wild type mouse brain to AUC (0 to 60 mins) in wild type mouse brain at 2.8 to 5.6 MBq, iv co-administered with GF120918; assay type: ADME, organism-based; conditions: in vivo
[32] = system: Brain; assay: AUC (0 to 60 mins) in wild type mouse brain at 2.8 to 5.6 MBq, iv co-administered with GF120918; assay type: ADME, organism-based; conditions: in vivo
How it was run: (§3)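 Small-animal PET in male wild-type and knockout mice under isoflurane (1.0–1.5%), prone on the scanner bed. Tracer (2.8–5.6 MBq, 20–40 pmol) given iv, with or without co-injected GF120918 at 5 mg/kg. Dynamic 60-min list-mode scan. Decay-corrected SUV read from ROIs on brain, and on the ventricular cavity for blood. AUC taken over 0–60 min in SUV·min; n = 4 per group.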

[33] = system: Blood; assay: AUC (0 to 60 mins) in P-gp/BCRP knockout mouse blood at 2.8 to 5.6 MBq, iv; assay type: ADME, tissue-based; how it was run: as §3
[34] = system: Blood; assay: AUC (0 to 60 mins) in P-gp knockout mouse blood at 2.8 to 5.6 MBq, iv; assay type: ADME, tissue-based; how it was run: as §3
[35] = system: Blood; assay: AUC (0 to 60 mins) in BCRP knockout mouse blood at 2.8 to 5.6 MBq, iv; assay type: ADME, tissue-based; how it was run: as §3
[36] = Fold increase in brain-to-blood ratio of drug level in FVB mouse at 1 to 4.8 MBq, iv co-administered with 5 mg/kg, iv of GF120918; conditions: brain and blood, with GF120918, 5 mg/kg iv

Structure (SMILES) | Drug uptake [1] [% ID/g] | Drug uptake [2] [% ID/g] | Drug uptake [3] [% ID/g] | Drug uptake [4] [% ID/g] | Drug uptake [5] [% ID/g] | Drug uptake [6] [% ID/g] | Drug uptake [7] [% ID/g] | Drug uptake [8] [% ID/g] | Drug uptake [9] [% ID/g] | Drug uptake [10] [% ID/g] | Drug uptake [11] [% ID/g] | Drug uptake [12] [% ID/g] | Drug uptake [13] [% ID/g] | Drug uptake [14] [% ID/g] | Drug uptake [15] [% ID/g] | Drug uptake [16] [% ID/g] | Drug uptake [17] [% ID/g] | Drug uptake [18] [% ID/g] | Drug uptake [19] [% ID/g] | Drug uptake [20] [% ID/g] | also measured
COc1cc(NC(=O)c2cnc3ccccc3c2)c(C(=O)Nc2ccc(CCN3CCc4cc(OC)c(OCC[18F])cc4C3)cc2)cc1OC | 7.44 | 22.5 | 5.12 | 18 | 5.67 | 0.88 | 3.49 | 20.55 | 31.06 | 9.42 | 1.61 | 1.85 | 17.89 | 8.56 | 6.34 | 11.34 | 1.04 | 25.4 | 7.18 | 0.92 | Drug uptake [21]: 1.62 % ID/g; Drug uptake [22]: 0.57 % ID/g; Drug uptake [23]: 1.74 % ID/g; Drug uptake [24]: 22.18 % ID/g; Drug uptake [25]: 7.42 % ID/g; Drug uptake [26]: 0.68 % ID/g; Drug uptake [27]: 1.45 % ID/g; Drug uptake [28]: 0.1 % ID/g; Stability [29]: 92.5%; Activity [30]: Active; Ratio AUC [31]: 7.1; AUC [32]: 28.1 SUV·min; AUC [33]: 33.9 SUV·min; AUC [34]: 45 SUV·min; AUC [35]: 42.2 SUV·min; Fold increase [36]: 10
COc1cc2c(cc1OC)CN(CCc1ccc(NC(=O)c3cccc4c(=O)c5cccc(OCC[18F])c5[nH]c34)cc1)CC2 | 6.65 | 19.6 | 4.76 | 20.65 | 4.51 | 0.72 | 2.43 | 13.32 | 5.99 | 7.09 | 1.18 | 1.66 | 7.21 | 11.15 | 5.82 | 19.45 | 0.62 | 11.6 | 5.74 | 0.53 | Drug uptake [21]: 1.43 % ID/g; Drug uptake [22]: 0.36 % ID/g; Drug uptake [23]: 0.85 % ID/g; Drug uptake [24]: 14.82 % ID/g; Drug uptake [25]: 4.71 % ID/g; Drug uptake [26]: 0.38 % ID/g; Drug uptake [27]: 1.3 % ID/g; Drug uptake [28]: 0.13 % ID/g; Stability [29]: 91.4%; Activity [30]: Active; Ratio AUC [31]: 6.9; AUC [32]: 30.2 SUV·min; AUC [33]: 25 SUV·min; AUC [34]: 23.5 SUV·min; AUC [35]: 25.3 SUV·min; Fold increase [36]: 10
